Screens: PubChem BioAssay, several laboratories
Most compounds without a hit are left out; they make up all but 2.3% or so of the library.
ZTA counter – ZTA (EBV) inhibition in EBNA-1 counter-screen | inhibition, % at 11 µM | ZTA-DNA binding, fluorescence polarization | actives 0.15% (n = 320,000); in the data active = inhibition above about 33%
Target sequence (P03206 whole entry, looked up): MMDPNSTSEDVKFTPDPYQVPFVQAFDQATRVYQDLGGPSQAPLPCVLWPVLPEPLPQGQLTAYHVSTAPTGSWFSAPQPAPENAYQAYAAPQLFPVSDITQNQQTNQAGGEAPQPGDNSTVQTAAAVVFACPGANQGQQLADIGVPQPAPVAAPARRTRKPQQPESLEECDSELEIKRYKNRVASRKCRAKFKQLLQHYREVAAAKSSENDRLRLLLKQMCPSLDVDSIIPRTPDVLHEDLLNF
EBNA-1 inhibitor – EBNA-1 DNA-binding inhibitors, primary screen, biochemical, fluorescence polarization. AID 1950, 2009. actives 0.34% (n = 300,000). inhibition, % at 14.8 µM; in the data active = inhibition above about 28%
core dimer inh – inhibitors of HCV core protein dimerization, primary screen, biochemical, TR-FRET, high-throughput. inhibition, % at 5 µM. actives 0.33% (n = 300,000). TR-FRET GST/Flag-core106 dimerization, 1536-well;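 active = inhibition above the mean of all tested compounds plus 3 SD, set per screening campaign, cut at about 45% in these data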
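System – GST-tagged and Flag-tagged HCV core protein residues 1-106 · Repeats – one well for each compound · Technique – TR-FRET 671 and 617 nm emission · Doses – one concentration, 5 µM, in 0.5% DMSO · Times – 4 h, 22.5 °C incubation · Also added – Eu donor and XL665 acceptor anti-tag antibodies · Measure – percent inhibition of core106 dimerization signal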
EBV gp42 inh – Epstein-Barr virus gp42 inhibitors, primary screen, biochemical, uHTS, fluorescence polarization | Glycoprotein 42 (Epstein-Barr virus (strain AG876)), Q1HVG2 | Fluorescence polarization binding assay, mP read-out | inhibition, % (tested at 21.74 µM) | actives 0.42% (n = 220,000); in the data active = inhibition above about 50%
Target sequence (Q1HVG2 whole entry, looked up): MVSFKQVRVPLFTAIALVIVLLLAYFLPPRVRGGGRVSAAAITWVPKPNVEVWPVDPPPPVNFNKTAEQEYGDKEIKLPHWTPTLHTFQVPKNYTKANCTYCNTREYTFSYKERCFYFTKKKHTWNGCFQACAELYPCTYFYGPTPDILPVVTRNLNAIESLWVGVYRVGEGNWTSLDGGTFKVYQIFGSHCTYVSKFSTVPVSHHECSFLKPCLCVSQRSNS
GPR7 antag – GPR7 receptor antagonists, primary screen, cell-based, fluorescence, single concentration; Neuropeptides B/W receptor type 1 (Homo sapiens), P48145; GPR7-expressing cells, fluorescence antagonist assay; inhibition, % at 4.4 µM; actives 1.1% (n = 290,000); AID 1861, 2009; in the data active = inhibition above about 16%, passing the limit was not always enough;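 also: cells stimulated with the agonist NPW; 0% = agonist with vehicle and 100% = vehicle without agonist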
NS3 helicase inh – inhibitors of HCV NS3 helicase, primary screen, biochemical, Cy5 molecular beacon fluorescence; actives 0.56% (n = 290,000); inhibition, % at 10.9 µM; NS3 helicase DNA unwinding; Hepatitis C virus NS3 helicase;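 active = inhibition above the mean of all tested compounds plus 3 SD, set per campaign, cut at about 35% in these data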;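 also: 0% = DMSO wells and 100% = thioflavine S control wells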
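System: NS3 helicase fragment of HCV / Schedule: 1 h at 25 °C / Control set: DMSO alone as 0% and 110 µM thioflavine S as 100% / Reagent: Cy5/quencher beacon DNA duplex and ATP to start / Technique: Cy5 fluorescence / Replication: singlicate / Evaluation: % inhibition of end-to-start signal ratio versus controls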
NS3 hel confirm – HCV NS3 helicase inhibitors, retest, confirmation, biochemical, Cy5 molecular beacon fluorescence, triplicate; shares compounds with NS3 helicase inh; NS3 helicase DNA unwinding; actives 31% (n = 1,600); inhibition, % at 10.9 µM;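 active = inhibition above the mean of all tested compounds plus 3 SD, cutoff set per campaign, cut at about 36% in these data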
DNA FID counter – compounds displacing fluorescent DNA intercalator, artefact control for HCV NS3 helicase inhibitor project, biochemical, FID fluorescence, triplicate; shares compounds with NS3 helicase inh; DNA fluorescent intercalator displacement; inhibition, % at 7.9 µM; actives 4% (n = 1,600); in the data active = inhibition above about 37%;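 also: 0% = vehicle and 100% = reference compound; higher means more displacement of ethidium bromide from the DNA hairpin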
DNA FID DR – compounds displacing fluorescent intercalator from DNA, dose response, counter-screen for HCV NS3 helicase inhibitor project, biochemical, fluorescence; shares compounds with NS3 helicase inh; fluorescent intercalator displacement from DNA; IC50, µM; 120 tested, under 10 active; call rule not given here
* hit, by the source's call; / = not tested or not shown.

SMILES	ZTA counter	EBNA-1 inhibitor	core dimer inh	EBV gp42 inh	GPR7 antag	NS3 helicase inh	NS3 hel confirm	DNA FID counter	others
CC(C)C[C@H](NC(=O)c1nc[nH]c1C(=O)N1CCNCC1)C(=O)OCc1ccccc1	0	-4	-2	/	/	/	/	/
CCOC(=O)/C=C(C)\C=C\c1c[nH]c2ccccc12	5	-1	-3	-2	-4	45*	2	10
O=C(O)c1ccc2c(c1)C1C=CCC1C(c1ccncc1)N2 (centres undefined)	20	-1	-3	-9	-2	16	/	/
Cc1ccccc1NC1c2ccccc2C(=O)N1Cc1ccco1 (centres undefined)	11	5	4	-1	-17	41*	-1	-4
C=C(C)C(=O)N1CC2(CC(c3cccc(NC(=O)CCCCC)c3)=NO2)C[C@H]1C(N)=O (some centres undefined)	-20	9	-17	-19	/	/	/	/
Oc1ccc(/C=N/N=C(c2ccccc2)c2ccccc2)c(O)c1O	2	-12	3	-3	-5	52*	-22	21
CCc1ccc(/C=C/C(=O)C2C(=O)c3ccccc3C2=O)cc1	-1	12	7	-15	4	38*	5	5
CN(C)S(=O)(=O)c1cccc(NC(=S)Nc2cc(Cl)cc(Cl)c2)c1	15	12	9	1	-11	0	/	/
CCN(CC(=O)Nc1cc(Cl)ccc1-n1cncn1)Cc1nc2ccccc2c(=O)[nH]1	9	/	/	/	/	/	/	/
O=C(NNC1CC(=O)N(c2ccccc2)C1=O)c1ccc(COc2ccccc2Cl)o1 (centres undefined)	-13	7	7	5	-5	60*	-12	-27
O=C(O)c1ccc(N/N=C/c2ccc(-c3ccc(Cl)cc3Cl)o2)cc1	23	12	15	8	-5	36*	53*	17
CCN(CC)S(=O)(=O)c1cccc(C(=O)N/N=C/c2ccc(O)c(O)c2O)c1	3	-8	3	-9	4	45*	76*	16	DNA FID DR=>79
O=C(O)c1ccccc1/C=N/NC(=O)c1cc(-c2ccco2)nc2ccccc12	2	-5	41	59*	-2	42*	68*	-21	DNA FID DR=>79
O=C1NC(=O)C(c2ccc(F)cc2)N1 (centres undefined)	-3	4	-5	/	4	-5	/	/
C/C(=N\n1c(C)nc2ccccc2c1=O)c1ccc(C)o1	3	-6	-1	-11	-11	5	/	/
CCN1CCN(CC(=O)Nc2ccc(Cl)c(Cl)c2)C(=O)C1=O	14	3	-2	-8	3	4	/	/
C(=C\c1ccccc1)/C=N/Nc1ccc2nncn2n1	-7	-4	-7	-12	16	44*	-14	-19
Nc1nc2ccc([N+](=O)[O-])cc2[nH]1	10	6	-1	3	-8	7	/	/
Cc1cccc(C(=O)Nc2ccc(C(=O)N/N=C/c3ccc(C)o3)cc2)c1	-22	-5	-6	/	-4	41*	-16	-20
CCn1c2ccccc2c2c3ncc4cccn4c3ccc21	-5	13	-11	-10	-10	44*	-7	50*
Cc1ccc(CONC(=O)c2cccc([N+](=O)[O-])c2)cc1	-24	/	/	/	/	/	/	/
CCOC(=O)c1c(-c2ccc(C)cc2)csc1NC(=O)C1CC=CCC1C(=O)O (centres undefined)	10	-1	18	5	8	43*	74*	-16
NC(=O)c1sc2nc(-c3ccco3)ccc2c1N	11	4	-17	-83	-4	74*	-6	0
O=C(N/C(=C\c1ccc(Br)cc1)C(=O)N1CCOCC1)c1ccccc1Cl	5	-11	1	/	-4	-3	/	/
CCc1ccc(NC(=S)NCc2ccccc2)cc1	1	9	0	4	9	1	/	/
SMILES	ZTA counter	EBNA-1 inhibitor	core dimer inh	EBV gp42 inh	GPR7 antag	NS3 helicase inh	NS3 hel confirm	DNA FID counter	others
O=C(O)c1ccc(N/N=C/c2ccc(C(F)(F)F)cc2)cc1	-21	-2	-10	-2	-18	37*	56*	-14
Cc1nc(SC(C)C(=O)NCC2CCCO2)c2cc(-c3ccccc3)sc2n1 (centres undefined)	1	-1	11	/	/	/	/	/
C=CCSC1=N/C(=C\c2cc(OCC)c(OC(C)=O)c([N+](=O)[O-])c2)C(=O)S1	-7	6	-2	6	2	50*	92*	16
O=C1CC(=O)N(c2ccccc2)N1c1ccccc1	2	2	3	-5	-9	38*	16	-7
O=C(O)CSc1nc2sc3c(c2c(=O)n1Cc1ccccc1)CCCCC3	20	12	18	/	2	-15	/	/
Cc1nnc(SCC2=C(C(=O)O)N3C(=O)C(NC(=O)c4cc(F)c(F)cc4Cl)C3SC2)s1 (centres undefined)	-7	3	1	10	-2	36*	11	-23
Cc1ccc(OCC(=O)N/N=C/c2ccc([N+](=O)[O-])o2)cc1	-11	8	-10	-14	-1	13	/	/
CC(C)c1ccc(S(=O)(=O)N2CCN(C(=O)C3CCCC3)CC2)cc1	4	-6	9	/	11	-1	/	/
Cc1cc(C(=O)N[C@H](c2ccccc2)[C@@]2(C)C[C@@H]2[C@@H](C)C(=O)Nc2ccc3ccccc3c2)n(C)n1	4	-3	-16	-7	9	-21	/	/
Cc1ccc(NC(=O)c2cccc(Oc3ccc([N+](=O)[O-])cc3)c2)c(C(=O)O)c1	17	12	15	/	-7	-21	/	/
CCOC(=O)c1c(-c2cccc(C)c2)csc1NC(=O)C1CC=CCC1C(=O)O (centres undefined)	2	2	2	-3	-5	14	/	/
O=C(/C=C/c1ccccc1Cl)c1ccccc(=O)c1O	10	2	7	-11	-4	44*	78*	33	DNA FID DR=>79
